Assay results from article PMC4339026 (Biopolymers, 2014).

What was measured:
Type in all cases: biochemical
ADAM10 = molecular target: T1, ADAM10 (Homo sapiens, UniProt O14672); assay: Selectivity testing against zinc metalloproteases: ADAM10; settings: read-out: IC50 ADAM10; n = 3 Mean ± SD
T1 sequence (O14672 214-748): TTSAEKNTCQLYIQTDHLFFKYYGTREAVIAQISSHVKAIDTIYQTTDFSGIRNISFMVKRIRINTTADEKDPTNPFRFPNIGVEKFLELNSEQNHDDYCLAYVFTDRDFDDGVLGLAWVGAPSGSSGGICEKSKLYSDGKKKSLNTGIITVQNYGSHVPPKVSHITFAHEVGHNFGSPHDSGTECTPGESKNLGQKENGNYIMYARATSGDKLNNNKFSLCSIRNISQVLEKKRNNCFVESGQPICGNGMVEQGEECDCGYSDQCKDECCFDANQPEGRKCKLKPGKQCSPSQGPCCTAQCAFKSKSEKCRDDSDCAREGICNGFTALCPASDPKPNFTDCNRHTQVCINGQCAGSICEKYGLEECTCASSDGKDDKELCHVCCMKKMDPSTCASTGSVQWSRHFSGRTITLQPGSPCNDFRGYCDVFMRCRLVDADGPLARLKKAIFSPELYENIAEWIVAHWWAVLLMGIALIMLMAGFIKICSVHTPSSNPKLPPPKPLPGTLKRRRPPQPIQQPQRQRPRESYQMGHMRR

MMP-9 = MMP-9 (Homo sapiens, UniProt P14780); assay: Selectivity testing against zinc metalloproteases: MMP-9; settings: read-out: IC50 MMP-9; n = 3 Mean ± SD
Sequence of MMP-9 (P14780 94-707, species assumed): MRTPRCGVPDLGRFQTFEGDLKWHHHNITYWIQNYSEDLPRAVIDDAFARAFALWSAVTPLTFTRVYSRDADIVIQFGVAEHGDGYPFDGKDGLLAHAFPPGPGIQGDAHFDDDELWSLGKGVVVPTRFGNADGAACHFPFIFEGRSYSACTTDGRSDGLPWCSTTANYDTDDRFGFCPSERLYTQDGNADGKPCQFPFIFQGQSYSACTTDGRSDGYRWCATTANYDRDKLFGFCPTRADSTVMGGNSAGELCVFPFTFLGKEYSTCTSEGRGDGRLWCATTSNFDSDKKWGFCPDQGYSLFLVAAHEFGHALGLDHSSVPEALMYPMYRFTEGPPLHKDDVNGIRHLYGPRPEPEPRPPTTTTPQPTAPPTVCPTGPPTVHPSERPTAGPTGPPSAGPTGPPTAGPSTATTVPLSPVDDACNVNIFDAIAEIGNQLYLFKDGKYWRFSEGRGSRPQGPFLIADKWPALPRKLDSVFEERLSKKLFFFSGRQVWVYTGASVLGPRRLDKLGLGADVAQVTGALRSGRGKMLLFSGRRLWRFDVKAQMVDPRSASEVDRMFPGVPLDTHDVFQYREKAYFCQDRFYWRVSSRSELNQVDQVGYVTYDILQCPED

MMP-8 = MMP-8 (Homo sapiens, UniProt P22894); assay: Selectivity testing against zinc metalloproteases: MMP-8; settings: read-out: IC50 MMP-8; n = 3 Mean ± SD
Sequence of MMP-8 (P22894 101-467, species assumed): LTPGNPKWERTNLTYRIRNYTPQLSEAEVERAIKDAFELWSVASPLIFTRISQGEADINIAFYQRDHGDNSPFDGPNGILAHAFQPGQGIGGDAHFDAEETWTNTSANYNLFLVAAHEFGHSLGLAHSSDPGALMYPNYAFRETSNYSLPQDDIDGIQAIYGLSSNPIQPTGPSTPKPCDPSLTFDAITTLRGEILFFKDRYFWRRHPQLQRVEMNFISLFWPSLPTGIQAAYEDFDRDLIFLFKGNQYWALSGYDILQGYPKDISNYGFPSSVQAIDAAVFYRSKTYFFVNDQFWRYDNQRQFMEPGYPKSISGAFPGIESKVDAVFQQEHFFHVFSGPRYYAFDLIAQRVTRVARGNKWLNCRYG

ADAM17 = ADAM17 (Homo sapiens, UniProt P78536); assay: Selectivity testing against zinc metalloproteases: ADAM17; settings: read-out: IC50 ADAM17; n = 3 Mean ± SD
Sequence of ADAM17 (P78536 215-824, species assumed): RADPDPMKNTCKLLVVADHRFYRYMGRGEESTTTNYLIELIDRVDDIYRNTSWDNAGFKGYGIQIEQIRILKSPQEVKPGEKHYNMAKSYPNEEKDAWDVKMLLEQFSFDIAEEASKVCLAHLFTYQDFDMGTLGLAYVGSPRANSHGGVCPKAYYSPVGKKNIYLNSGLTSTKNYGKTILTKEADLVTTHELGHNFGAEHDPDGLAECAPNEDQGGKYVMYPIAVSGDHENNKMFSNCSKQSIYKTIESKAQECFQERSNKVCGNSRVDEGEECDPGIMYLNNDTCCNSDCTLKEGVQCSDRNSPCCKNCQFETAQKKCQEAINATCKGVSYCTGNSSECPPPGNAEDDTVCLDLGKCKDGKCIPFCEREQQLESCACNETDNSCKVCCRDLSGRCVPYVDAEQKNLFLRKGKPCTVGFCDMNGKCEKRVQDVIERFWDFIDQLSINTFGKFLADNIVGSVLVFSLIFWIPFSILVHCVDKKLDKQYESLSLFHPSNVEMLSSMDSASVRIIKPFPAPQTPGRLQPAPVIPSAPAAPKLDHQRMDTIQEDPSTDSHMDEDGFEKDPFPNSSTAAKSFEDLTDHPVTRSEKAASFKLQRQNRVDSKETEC

meprin β [1] = molecular target: T2, meprin β (Homo sapiens, UniProt Q16820); assay: Meprin β LOPAC pilot screen; settings: 18 μM
T2 sequence (Q16820 62-614 limits assumed): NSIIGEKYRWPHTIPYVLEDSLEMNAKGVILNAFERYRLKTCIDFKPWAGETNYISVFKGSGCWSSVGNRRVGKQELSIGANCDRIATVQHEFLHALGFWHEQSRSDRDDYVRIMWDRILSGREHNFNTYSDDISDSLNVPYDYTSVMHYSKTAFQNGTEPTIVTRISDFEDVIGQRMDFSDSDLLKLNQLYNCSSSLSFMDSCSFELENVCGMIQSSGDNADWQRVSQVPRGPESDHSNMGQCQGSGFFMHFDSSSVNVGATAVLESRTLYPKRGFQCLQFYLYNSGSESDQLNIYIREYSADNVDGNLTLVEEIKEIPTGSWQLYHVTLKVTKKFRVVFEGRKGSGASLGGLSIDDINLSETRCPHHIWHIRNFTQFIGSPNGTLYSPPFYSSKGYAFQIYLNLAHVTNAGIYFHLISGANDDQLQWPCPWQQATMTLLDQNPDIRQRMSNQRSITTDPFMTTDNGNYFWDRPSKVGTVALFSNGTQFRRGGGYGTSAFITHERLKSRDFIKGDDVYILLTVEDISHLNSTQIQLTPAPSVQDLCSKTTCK

MMP-14 = MMP-14 (Homo sapiens, UniProt P50281); assay: Selectivity testing against zinc metalloproteases: MMP-14; settings: read-out: IC50 MMP-14; n = 3 Mean ± SD
meprin α = molecular target: T3, meprin α (Homo sapiens, UniProt Q16819); assay: Meprin α HTS FRET assay, dose response; settings: read-out: IC50 Meprin α; selectivity testing; n = 3 Mean ± SD
T3 sequence (Q16819 66-653 limits assumed): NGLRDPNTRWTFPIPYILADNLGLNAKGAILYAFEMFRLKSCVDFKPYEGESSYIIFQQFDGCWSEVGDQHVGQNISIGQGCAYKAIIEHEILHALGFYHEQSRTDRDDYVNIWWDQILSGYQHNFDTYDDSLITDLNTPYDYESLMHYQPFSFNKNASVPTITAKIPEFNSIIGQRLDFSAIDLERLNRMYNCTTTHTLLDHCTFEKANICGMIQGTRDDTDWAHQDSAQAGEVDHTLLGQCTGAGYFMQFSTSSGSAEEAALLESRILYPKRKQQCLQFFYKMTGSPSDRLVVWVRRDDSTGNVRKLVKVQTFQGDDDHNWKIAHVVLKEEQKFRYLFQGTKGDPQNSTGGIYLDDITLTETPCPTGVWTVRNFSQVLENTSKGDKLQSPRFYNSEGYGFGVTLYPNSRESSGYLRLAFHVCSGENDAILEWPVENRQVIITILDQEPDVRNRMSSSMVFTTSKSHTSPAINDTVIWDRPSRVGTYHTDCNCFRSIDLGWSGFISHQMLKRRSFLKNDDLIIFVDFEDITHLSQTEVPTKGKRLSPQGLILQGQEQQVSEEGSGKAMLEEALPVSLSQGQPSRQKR
How it was run: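 Recombinant human Strep-tagged meprin α was expressed in baculovirus-infected BTI-TN-5B1-4 cells, trypsin-activated, then freed of trypsin. It was used as a 2x solution at 2.6 nM in 50 mM Hepes, 0.01% Brij-35, pH 7.5. Test compound was pre-incubated 30 min at RT, then 2x (MCA)-YVADAPK-(K-ε-DNP) at 20 μM was added for 1 h at RT. Read at ex 324/em 393 nm. 3-fold dilutions in quadruplicate; 4-parameter fit; 0.1% or 1.0% DMSO.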

meprin β [2] = molecular target: T2, meprin β; assay: Meprin β HTS FRET assay, dose response
How it was run: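 Trypsin-activated meprin β (trypsin removed on immobilized ovomucoid) in 50 mM Hepes, 0.01% Brij-35, pH 7.5, added as 2x (0.15 nM) solution. Pin-transferred inhibitor was preincubated 30 min at RT. 2x (20 μM) (MCA)-EDEDED-(K-ε-DNP) was then added, run 1 h at RT, and read at ex 324/em 393 nm. A 3-fold dilution series was run in quadruplicate, and % inhibition was fitted with a 4-parameter equation. DMSO final was 0.1% or 1.0%.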

O=C(Nc1cc(C(=O)Nc2ccc(S(=O)(=O)O)cc2S(=O)(=O)O)cc(C(=O)Nc2ccc(S(=O)(=O)O)cc2S(=O)(=O)O)c1)Nc1cc(C(=O)Nc2ccc(S(=O)(=O)O)cc2S(=O)(=O)O)cc(C(=O)Nc2ccc(S(=O)(=O)O)cc2S(=O)(=O)O)c1 [NF449, 4,4′,4″,4‴-[Carbonyl-bis[imino-5,1,3-benzenetriylbis-(carbonyl-imino)]]tetrakis(benzene-1,3-disulfonic acid)]
IC50 (ADAM10): 1.2 ± 0.1 µM | IC50 (MMP-9): 8.6 ± 0.7 µM | IC50 (MMP-8): 1 ± 0.1 µM | IC50 (ADAM17): 4.6 ± 0.3 µM | % inhibition meprin β in pilot screen (meprin β [1]): negative inhibition values | meprin β LOPAC pilot screen outcome (meprin β [1]; hit cutoff 25% inhibition): selective hits | IC50 (MMP-14): 18 ± 1.5 µM | IC50 (meprin α): > 100 µM | meprin β dose response behaviour (meprin β [2]; dose response experiment, data not shown): did not exhibit the same effect | potency differential meprin β versus meprin α (meprin β [2]; ratio of IC50 values): > 1000 fold | selectivity ratio meprin β versus MMP-8 (meprin β [2]; ratio of IC50 values): approximately 12 fold | IC50 (meprin β [2]; read-out: IC50 Meprin β, selectivity testing, n = 3 Mean ± SD): 0.07 ± 0.005 µM
